{
  "source": "ChEMBL document CHEMBL4028903",
  "about": "(J Med Chem, 2017)",
  "key": {"[1]": {"assay": "AUC in mouse at 10 mg/kg, po administered via gavage by LC-MS/MS analysis", "format": "ADME, organism-based", "conditions": "in vivo", "summary_of_the_method": "(§1)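 Single oral dose given as a suspension in 0.5% methylcellulose, 0.5% Tween80 and 99% water. Doses were 10 mg/kg in mouse, 1 mg/kg in rat and 2 mg/kg in dog.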"}, "[2]": {"biological_target": "T1, Bile acid receptor (Rattus norvegicus) (UniProt Q62735)", "T1 sequence (whole entry)": "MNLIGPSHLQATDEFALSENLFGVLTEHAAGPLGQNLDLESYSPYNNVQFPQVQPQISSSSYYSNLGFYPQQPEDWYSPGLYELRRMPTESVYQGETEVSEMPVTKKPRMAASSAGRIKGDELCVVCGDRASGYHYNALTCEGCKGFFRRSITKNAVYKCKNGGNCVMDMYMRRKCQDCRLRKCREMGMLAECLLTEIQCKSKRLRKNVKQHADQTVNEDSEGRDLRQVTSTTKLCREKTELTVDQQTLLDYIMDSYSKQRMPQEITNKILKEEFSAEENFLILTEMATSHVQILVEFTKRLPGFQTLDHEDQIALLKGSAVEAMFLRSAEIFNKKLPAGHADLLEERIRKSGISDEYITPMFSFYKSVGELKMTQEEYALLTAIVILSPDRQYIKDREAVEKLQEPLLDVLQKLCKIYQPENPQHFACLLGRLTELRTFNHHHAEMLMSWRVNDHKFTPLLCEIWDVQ", "assay": "Agonist activity at FXR in rat primary hepatocytes assessed as induction of BSEP mRNA level after 24 hrs by qPCR analysis", "format": "cell-based"}, "Rattus norvegicus [3]": {"tested_on": "Rattus norvegicus", "assay": "In vivo agonist activity at FXR in po dosed Sprague-Dawley rat assessed as downregulation of CYP8B1 mRNA level in liver administered once daily for 14 days measured 7 hrs post last dose on day 14 by qPCR analysis", "format": "functional"}, "Rattus norvegicus [4]": {"tested_on": "Rattus norvegicus", "assay": "In vivo agonist activity at FXR in Sprague-Dawley rat assessed as serum triglyceride level at 0.3 mg/kg, po administered once daily for 14 days measured 24 hrs post last dose", "format": "functional"}, "Rattus norvegicus [5]": {"tested_on": "Rattus norvegicus", "assay": "In vivo agonist activity at FXR in po dosed Sprague-Dawley rat assessed as induction of FGF15 protein level in plasma administered once daily for 14 days measured 24 hrs post last dose on day 14", "format": "functional, organism-based"}, "[6]": {"assay": "Drug uptake in Sprague-Dawley rat plasma at 1 mg/kg, po qd administered via gavage measured 1 hr post last dose on day 14 by LC-MS/MS analysis", "format": "ADME, organism-based"}, "[7]": {"assay": "Drug uptake in Sprague-Dawley rat liver at 0.3 mg/kg, po qd administered via gavage measured 1 hr post last dose on day 14 by LC-MS/MS analysis", "format": "ADME, organism-based", "conditions": "read-out: Drug uptake", "summary_of_the_method": "(§2)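 Drug concentration in liver was quantified from tissue homogenates, so these are total levels. Unbound liver concentration was not determined.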"}, "[8]": {"assay": "Drug uptake in Sprague-Dawley rat plasma at 0.3 mg/kg, po qd administered via gavage measured 1 hr post last dose on day 14 by LC-MS/MS analysis", "format": "ADME, organism-based"}, "[9]": {"assay": "Drug uptake in Sprague-Dawley rat plasma at 0.1 mg/kg, po qd administered via gavage measured 7 hrs post last dose on day 14 by LC-MS/MS analysis", "format": "ADME, organism-based"}, "[10]": {"assay": "Drug uptake in Sprague-Dawley rat liver at 0.03 mg/kg, po qd administered via gavage measured 1 hr post last dose on day 14 by LC-MS/MS analysis", "format": "ADME, organism-based", "conditions": "read-out: Drug uptake", "summary_of_the_method": "as §2"}, "[11]": {"assay": "Drug uptake in Sprague-Dawley rat plasma at 0.01 mg/kg, po qd administered via gavage measured 1 hr post last dose on day 14 by LC-MS/MS analysis", "format": "ADME, organism-based"}, "[12]": {"assay": "Drug uptake in Sprague-Dawley rat liver at 0.003 mg/kg, po qd administered via gavage measured 1 hr post last dose on day 14 by LC-MS/MS analysis", "format": "ADME, organism-based", "conditions": "read-out: Drug uptake", "summary_of_the_method": "as §2"}, "Rattus norvegicus [13]": {"tested_on": "Rattus norvegicus", "assay": "Dose normalized AUC (0 to 24 hrs) in Sprague-Dawley rat at 1 mg/kg, po qd administered via gavage measured on day 11 by LC-MS/MS analysis", "format": "ADME, organism-based", "conditions": "in vivo"}, "Rattus norvegicus [14]": {"tested_on": "Rattus norvegicus", "assay": "Dose normalized AUC (0 to 24 hrs) in Sprague-Dawley rat at 0.3 mg/kg, po qd administered via gavage measured on day 11 by LC-MS/MS analysis", "format": "ADME, organism-based", "conditions": "in vivo"}, "Rattus norvegicus [15]": {"tested_on": "Rattus norvegicus", "assay": "Dose normalized AUC (0 to 24 hrs) in Sprague-Dawley rat at 0.3 mg/kg, po qd administered via gavage measured on day 1 by LC-MS/MS analysis", "format": "ADME, organism-based", "conditions": "in vivo"}, "[16]": {"assay": "AUC (0 to 24 hrs) in Sprague-Dawley rat at 3 mg/kg, po qd administered via gavage measured on day 1 by LC-MS/MS analysis", "format": "ADME, organism-based", "design": "time < 24 hr, dose 3 mg/kg, route oral", "conditions": "in vivo"}, "[17]": {"assay": "AUC (0 to 24 hrs) in Sprague-Dawley rat at 1 mg/kg, po qd administered via gavage measured on day 1 by LC-MS/MS analysis", "format": "ADME, organism-based", "design": "dose 1 mg/kg, time < 24 hr, route oral", "conditions": "in vivo"}, "[18]": {"assay": "AUC (0 to 24 hrs) in Sprague-Dawley rat at 0.3 mg/kg, po qd administered via gavage measured on day 11 by LC-MS/MS analysis", "format": "ADME, organism-based", "design": "dose 0.3 mg/kg, time < 24 hr, route oral", "conditions": "in vivo"}, "[19]": {"assay": "AUC (0 to 24 hrs) in Sprague-Dawley rat at 0.1 mg/kg, po qd administered via gavage measured on day 11 by LC-MS/MS analysis", "format": "ADME, organism-based", "design": "time < 24 hr, dose 0.1 mg/kg, route oral", "conditions": "in vivo"}, "[20]": {"assay": "Cmax in Sprague-Dawley rat at 3 mg/kg, po qd administered via gavage measured on day 1 by LC-MS/MS analysis", "format": "ADME, organism-based", "design": "dose 3 mg/kg, route oral", "conditions": "in vivo"}, "[21]": {"assay": "Cmax in Sprague-Dawley rat at 0.03 mg/kg, po qd administered via gavage measured on day 1 by LC-MS/MS analysis", "format": "ADME, organism-based", "design": "dose 0.03 mg/kg, route oral", "conditions": "in vivo"}, "[22]": {"assay": "Clearance in mouse at 5 mg/kg, iv by LC-MS/MS analysis", "format": "ADME, organism-based", "conditions": "in vivo", "summary_of_the_method": "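Single IV dose given as a solution. Mouse received 5 mg/kg in 75% PEG300:25% D5W. Dog received 0.5 mg/kg in 20% PEG300, 5% solutol and 75% carbonate buffer pH = 8.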"}, "[23]": {"assay": "Half life in mouse at 5 mg/kg, iv by LC-MS/MS analysis", "format": "ADME, organism-based", "conditions": "in vivo", "summary_of_the_method": "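Single IV dose given as a solution. Mouse and rat received it in 75% PEG300:25% D5W. Dog received it in 20% PEG300, 5% solutol and 75% carbonate buffer pH = 8. Plasma was sampled for PK parameters.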"}, "[24]": {"assay": "AUC in dog at 2 mg/kg, po administered via gavage by LC-MS/MS analysis", "format": "ADME, organism-based, Canis lupus familiaris", "conditions": "in vivo", "summary_of_the_method": "as §1"}, "[25]": {"assay": "Cmax in mouse at 10 mg/kg, po administered via gavage by LC-MS/MS analysis", "format": "ADME, organism-based", "design": "dose 10 mg/kg, route oral", "conditions": "in vivo", "summary_of_the_method": "as §1"}, "[26]": {"assay": "Cmax in rat at 1 mg/kg, po administered via gavage by LC-MS/MS analysis", "format": "ADME, organism-based", "design": "dose 1 mg/kg, route oral", "conditions": "in vivo", "summary_of_the_method": "as §1"}, "Mus musculus [27]": {"tested_on": "Mus musculus", "assay": "Drug metabolism in mouse assessed as taurine conjugated metabolite formation at 5 mg/kg, iv or 10 mg/kg, po administered via gavage by LC-MS/MS analysis", "format": "ADME, organism-based", "conditions": "in vivo"}, "Mus musculus [28]": {"tested_on": "Mus musculus", "assay": "Drug metabolism in mouse assessed as glycine conjugated metabolite formation at 5 mg/kg, iv or 10 mg/kg, po administered via gavage by LC-MS/MS analysis", "format": "ADME, organism-based", "conditions": "in vivo"}, "Rattus norvegicus [29]": {"tested_on": "Rattus norvegicus", "assay": "In vivo agonist activity at FXR in po dosed Sprague-Dawley rat assessed as induction of BSEP mRNA level in liver administered as single dose measured 7 hrs post dose by qPCR analysis"}},
  "note": "Calls of active or inactive are those of the source. The rule behind the calls is not given here.",
  "data": [
    {"smiles": "O=C(O)c1cc(F)c2nc(N3C4CCC3CC(OCc3c(-c5ccccc5OC(F)(F)F)noc3C3CC3)C4)sc2c1", "note": "(centres undefined)", "values": [
      {"measurement": "AUC", "setting": "[1]", "value": 4.79, "unit": "µM·h"},
      {"measurement": "Activity", "setting": "[2]", "value": "Dose-dependent effect"},
      {"measurement": "ED50", "setting": "Rattus norvegicus [3]", "value": 0.01, "unit": "mg/kg"},
      {"measurement": "Activity", "setting": "Rattus norvegicus [4]", "value": 79, "unit": "%"},
      {"measurement": "Activity", "setting": "Rattus norvegicus [5]", "value": "inactive"},
      {"measurement": "concentration at 1 h", "setting": "[6]", "value": 16.4, "unit": "nM"},
      {"measurement": "concentration at 1 h", "setting": "[7]", "value": 84.5, "unit": "nM"},
      {"measurement": "concentration at 1 h", "setting": "[8]", "value": 6.84, "unit": "nM"},
      {"measurement": "concentration at 7 h", "setting": "[9]", "value": 4.89, "unit": "nM"},
      {"measurement": "concentration at 1 h", "setting": "[10]", "value": 11.9, "unit": "nM"},
      {"measurement": "concentration at 1 h", "setting": "[11]", "value": 0.37, "unit": "nM"},
      {"measurement": "concentration at 1 h", "setting": "[12]", "value": 2.92, "unit": "nM"},
      {"measurement": "AUC/dose", "setting": "Rattus norvegicus [13]", "value": 562, "unit": "nM·h"},
      {"measurement": "AUC/dose", "setting": "Rattus norvegicus [14]", "value": 633, "unit": "nM·h"},
      {"measurement": "AUC/dose", "setting": "Rattus norvegicus [15]", "value": 390, "unit": "nM·h"},
      {"measurement": "AUC(0-t) at 24 h", "setting": "[16]", "value": 1.34, "unit": "µM·h"},
      {"measurement": "AUC(0-t) at 24 h", "setting": "[17]", "value": 0.461, "unit": "µM·h"},
      {"measurement": "AUC at 24 h", "setting": "[18]", "value": 0.19, "unit": "µM·h"},
      {"measurement": "AUC at 24 h", "setting": "[19]", "value": 0.08, "unit": "µM·h"},
      {"measurement": "Cmax", "setting": "[20]", "value": 172, "unit": "nM"},
      {"measurement": "Cmax", "setting": "[21]", "value": 1.5, "unit": "nM"},
      {"measurement": "clearance", "setting": "[22]", "value": 5.3, "unit": "mL/min/kg"},
      {"measurement": "half-life", "setting": "[23]", "value": 2.6, "unit": "h"},
      {"measurement": "AUC", "setting": "[24]", "value": 3.66, "unit": "µM·h"},
      {"measurement": "Cmax", "setting": "[25]", "value": 1190, "unit": "nM"},
      {"measurement": "Cmax", "setting": "[26]", "value": 53, "unit": "nM"},
      {"measurement": "Drug metabolism", "setting": "Mus musculus [27]", "value": "Metabolite_Notdetected"},
      {"measurement": "Drug metabolism", "setting": "Mus musculus [28]", "value": "Metabolite_Notdetected"},
      {"measurement": "Activity", "setting": "Rattus norvegicus [29]", "value": "Dose-dependent effect"}
    ]}
  ]
}
